For one assay, the target named is T1, Midkine (Homo sapiens, UniProt P21741).
T1 sequence (P21741 whole entry): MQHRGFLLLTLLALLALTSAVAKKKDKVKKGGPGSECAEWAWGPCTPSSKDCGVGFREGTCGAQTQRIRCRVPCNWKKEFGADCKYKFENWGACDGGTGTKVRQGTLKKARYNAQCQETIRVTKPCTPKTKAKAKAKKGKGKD
Nature of the assay: Inhibition of fluorescein labelled heparin-like hexasaccharide probe binding to recombinant human midkine after 5 mins by fluorescence polarization assay. In outline: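 Recombinant human midkine at 63 nM final with 10 nM fluorescein-labelled heparin-like hexasaccharide probe in PBS (10 mM, pH 7.4) plus 0.5% BSA. […] Shaken 5 min in the dark; polarization read at ex 485 / em 535 nm. Triplicate wells averaged, one-site competition fit for IC50. At least three independent experiments.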
(In general: Polarisation of emitted light reports the rotation of a fluorescent probe.)

Assay [1] has as its target Fibroblast growth factor 2 (Homo sapiens, UniProt P09038). The experiment in a line: Inhibition of fluorescein labelled heparin-like hexasaccharide probe binding to recombinant human FGF-2 after 5 mins by fluorescence polarization assay. In outline: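 Competition fluorescence polarization in PBS (10 mM, pH 7.4) with 0.5% BSA final. Recombinant human FGF-2 at 97 nM final, fluorescein-labelled heparin-like hexasaccharide probe at 10 nM final, inhibitor serially diluted, final 25 µM to 12.5 nM. Shaken 5 min in the dark, then read at ex 485 / em 535 nm. Triplicate wells. One-site competitive fit against log concentration gives IC50. Mean ± SD of three independent experiments.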

A value given as a limit tells only on which side of the number the result lay.

Broadly, the IC50 is the concentration that inhibits the measured activity by half.

Sequence of Fibroblast growth factor 2 (P09038 143-288 limits assumed): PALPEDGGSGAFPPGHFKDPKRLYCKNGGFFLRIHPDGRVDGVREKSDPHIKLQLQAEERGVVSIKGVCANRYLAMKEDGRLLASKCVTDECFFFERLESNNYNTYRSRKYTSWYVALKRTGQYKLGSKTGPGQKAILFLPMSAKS

For `COc1ccc(O[C@@H]2O[C@H](COC(=O)CCC(F)(F)C(F)(F)C(F)(F)C(F)(F)C(F)(F)C(F)(F)C(F)(F)C(F)(F)F)[C@@H](O[C@@H]3O[C@H](COS(=O)(=O)O)[C@@H](OS(=O)(=O)O)[C@H](O[C@@H]4O[C@H](COC(=O)C(C)(C)C)[C@@H](O[C@@H]5O[C@H](COS(=O)(=O)O)[C@@H](OS(=O)(=O)O)[C@H](OC(=O)CCC(C)=O)[C@H]5N5C(=O)c6ccccc6C5=O)[C@H](OCc5ccccc5)[C@H]4OC(=O)c4ccccc4)[C@H]3N3C(=O)c4ccccc4C3=O)[C@H](OCc3ccccc3)[C@H]2OC(=O)c2ccccc2)cc1`, the IC50 stood at 270 nM on Midkine and 2400 nM in assay [1].
Regarding `COc1ccc(O[C@@H]2O[C@H](CO)[C@@H](O[C@@H]3O[C@H](COS(=O)(=O)O)[C@@H](OS(=O)(=O)O)[C@H](O)[C@H]3NC(C)=O)[C@H](O)[C@H]2O)cc1`, the IC50 on Midkine is over 250000 nM.
Still for that read-out and setting: the figure for `COc1ccc(O[C@@H]2O[C@H](CO)[C@@H](O[C@@H]3O[C@H](COS(=O)(=O)O)[C@@H](OS(=O)(=O)O)[C@H](O)[C@H]3NC(C)=O)[C@H](OCc3ccccc3)[C@H]2O)cc1` is over 250000 nM; for `COc1ccc(O[C@@H]2O[C@H](COC(=O)CCC(F)(F)C(F)(F)C(F)(F)C(F)(F)C(F)(F)C(F)(F)C(F)(F)C(F)(F)F)[C@@H](O[C@@H]3O[C@H](COS(=O)(=O)O)[C@@H](OS(=O)(=O)O)[C@H](OC(=O)CCC(C)=O)[C@H]3N3C(=O)c4ccccc4C3=O)[C@H](OCc3ccccc3)[C@H]2OC(=O)c2ccccc2)cc1` it is 700 nM.

The values above are taken from BindingDB's records for doi:10.1016/j.bmc.2018.01.022 (Csic and Universidad De Sevilla, 2018).
